Data as given in ChEMBL document CHEMBL1123829, “Resolved cis-10-hydroxy-4-n-propyl-1,2,3,4,4a,5,6,10b- octahydrobenzo[f]quinoline : central serotonin stimulating properties” (1987).
The source made the active and inactive calls. The rule behind the calls is not given here.

Columns and labels:
Rattus norvegicus [1] = species: Rattus norvegicus; experiment: Compound was tested for Dopa accumulation in corpus striatum(brain) of reserpinized rat; I = Inactive; assay type: functional, organism-based
Rattus norvegicus [2] = species: Rattus norvegicus; experiment: Compound was tested for 5-HTP accumulation in corpus striatum (brain) of reserpinized rat.; assay type: functional
Method in brief: (§1)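 Male Sprague-Dawley rats (200–300 g), pretreated with reserpine in glacial acetic acid/5.5% glucose. Compounds were given sc in saline at neutral pH. 5-HTP in striatum, limbic system or hemispheres was measured by HPLC with electrochemical detection. Dose-response curves used 4–6 dose levels per substance and region, with 95% confidence limits by modified probit analysis.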

Rattus norvegicus [3] = species: Rattus norvegicus; experiment: Compound was tested for Dopa accumulation in limbic system (brain) of reserpinized rat; I = Inactive; assay type: functional, organism-based
Rattus norvegicus [4] = species: Rattus norvegicus; experiment: Compound was tested for Dopa accumulation in hemispheres (brain) of reserpinized rat; I = Inactive; assay type: functional, organism-based
Rattus norvegicus [5] = species: Rattus norvegicus; experiment: Compound was tested for 5-HTP accumulation in limbic system (brain) of reserpinized rat.; assay type: functional; method in brief: as §1
Rattus norvegicus [6] = species: Rattus norvegicus; experiment: Compound was tested for 5-HTP accumulation in hemispheres (brain) of reserpinized rat.; assay type: functional; method in brief: as §1
Rattus norvegicus [7] = experiment: Compound was tested for Dopa accumulation in limbic system(brain) of reserpinized rat; A partial agonistic response at a dose of 12.5 uM/kg; assay type: functional, organism-based; conditions: filed as partial agonist
Rattus norvegicus [8] = experiment: Compound was tested for 5-HTP accumulation in limbic system(brain) of reserpinized rat; A partial agonistic response at a dose of 12.5 uM/kg; assay type: functional, organism-based; conditions: filed as partial agonist
Rattus norvegicus [9] = experiment: Compound was tested for Dopa accumulation in hemispheres (brain) of reserpinized rat; A partial agonistic response at a dose of 50 uM/kg; assay type: functional, organism-based; conditions: filed as partial agonist
Rattus norvegicus [10] = experiment: Compound was tested for 5-HTP accumulation in hemispheres (brain) of reserpinized rat; A partial agonistic response at a dose of 50 uM/kg; assay type: functional, organism-based; conditions: filed as partial agonist
Rattus norvegicus [11] = experiment: Compound was tested for Dopa accumulation in corpus striatum(brain) of reserpinized rat; A partial agonistic response at a dose of 25 uM/kg; assay type: functional, organism-based; conditions: filed as partial agonist
Rattus norvegicus [12] = experiment: Compound was tested for 5-HTP accumulation in corpus striatum(brain) of reserpinized rat; A partial agonistic response at a dose of 25 uM/kg; assay type: functional, organism-based; conditions: filed as partial agonist
Rattus norvegicus [13] = species: Rattus norvegicus; experiment: Compound was tested for 5-HTP accumulation in corpus striatum(brain) of reserpinized rat; assay type: functional; method in brief: as §1
Rattus norvegicus [14] = species: Rattus norvegicus; experiment: Compound was tested for 5-HTP accumulation in limbic system(brain) of reserpinized rat; assay type: functional; method in brief: as §1
Rattus norvegicus [15] = species: Rattus norvegicus; experiment: Compound was tested for 5-HTP accumulation in hemispheres (brain) of reserpinized rat; assay type: functional; method in brief: as §1
Rattus norvegicus [16] = species: Rattus norvegicus; experiment: Compound was tested for Dopa accumulation in limbic system(brain) of reserpinized rat; I = Inactive; assay type: functional, organism-based
Rattus norvegicus [17] = species: Rattus norvegicus; experiment: Compound was tested for 5-HTP accumulation in hemispheres (brain) of reserpinized rat; I = Inactive; assay type: functional; method in brief: as §1
Rattus norvegicus [18] = species: Rattus norvegicus; experiment: Compound was tested for 5-HTP accumulation in corpus striatum(brain) of reserpinized rat.; assay type: functional; method in brief: as §1
Rattus norvegicus [19] = species: Rattus norvegicus; experiment: Compound was tested for 5-HTP accumulation in limbic system(brain) of reserpinized rat.; assay type: functional; method in brief: as §1

Q: Which ED50 (Rattus norvegicus [1]) does the source give for `CCCN(CCC)[C@@H]1CCc2cccc(O)c2[C@@H]1C` here?
A: The ED50 was “inactive”.

Q: What about the ED50 (Rattus norvegicus [2]) of the same compound?
A: The ED50 was 0.04 µmol/kg.

Q: What about the ED50 (Rattus norvegicus [3]) of the same compound?
A: Its ED50 is “inactive”.

Q: What about the ED50 (Rattus norvegicus [4]) of the same compound?
A: Its ED50 is “inactive”.

Q: What about the ED50 (Rattus norvegicus [5]) of the same compound?
A: The ED50 was 0.09 µmol/kg.

Q: What about the ED50 (Rattus norvegicus [6]) of the same compound?
A: The ED50 was 0.09 µmol/kg.

Q: Which results are given for `CCCN1CCCC2c3c(O)cccc3CCC21` (centres undefined)?
A: ED50 (Rattus norvegicus [7]): Partial agonist; ED50 (Rattus norvegicus [8]): Partial agonist; ED50 (Rattus norvegicus [9]): Partial agonist; ED50 (Rattus norvegicus [10]): Partial agonist; ED50 (Rattus norvegicus [11]): Partial agonist; ED50 (Rattus norvegicus [12]): Partial agonist

Q: For `CCCN1CCCC2c3c(O)cccc3CCC21` (stereo in doubt) [listing 1 of 2 here], which ED50 (Rattus norvegicus [13]) is on record?
A: The ED50 was 3.63 µmol/kg.

Q: What about the ED50 (Rattus norvegicus [14]) of the same compound?
A: Its ED50 is 2.57 µmol/kg.

Q: What about the ED50 (Rattus norvegicus [15]) of the same compound?
A: Its ED50 is 3.47 µmol/kg.

Q: With `CCCN1CCCC2c3c(O)cccc3CCC21` (stereo in doubt) [listing 2 of 2 here] as the compound, how does the ED50 (Rattus norvegicus [16]) read?
A: Its ED50 is “inactive”.

Q: What about the ED50 (Rattus norvegicus [1]) of the same compound?
A: The ED50 was “inactive”.

Q: And the ED50 (Rattus norvegicus [4])?
A: Its ED50 is “inactive”.

Q: How did the ED50 (Rattus norvegicus [17]) turn out when `CCCN1CCCC2c3c(O)cccc3CCC21` (stereo in doubt; 4) [listing 1 of 2 here] was run?
A: The ED50 was 4.5 µmol/kg.

Q: What about the ED50 (Rattus norvegicus [18]) of the same compound?
A: Its ED50 is 3.4 µmol/kg.

Q: And the ED50 (Rattus norvegicus [19])?
A: The ED50 was 3.4 µmol/kg.

Q: `CCCN1CCCC2c3c(O)cccc3CCC21` (stereo in doubt; 4) [listing 2 of 2 here] was tested. Which ED50 (Rattus norvegicus [16]) did it give?
A: The ED50 was “inactive”.

Q: And the ED50 (Rattus norvegicus [1])?
A: Its ED50 is “inactive”.

Q: What about the ED50 (Rattus norvegicus [4]) of the same compound?
A: The ED50 was “inactive”.
